Measured values from ChEMBL document CHEMBL4334552, “Discovery of BMS-986260, a Potent, Selective, and Orally Bioavailable TGFβR1 Inhibitor as an Immuno-oncology Agent” (ACS Med Chem Lett, 2020).
Activity calls are given as the source filed them. The rule behind the calls is not given here.

Legend:
[1] = Cardiovascular toxicity in dog at 5 mg/kg, po dosed every 3 days on and 4 days off treatment regime for 1 month; type: organism-based, Canis lupus familiaris; conditions: in vivo
MC-38 = experiment: Antitumour activity against mouse MC38 cells allografted in C57Bl/6 mouse assessed as reduction in tumour growth at 3.75 to 15 mg/kg, po qd for 28 days cotreated with anti-PD1 at 10 mg/kg, ip every 4 days for 3 doses measured for ten doubling times after cessation of treatment by digital caliper analysis; type: functional, organism-based
Outline: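 C57/BL6 mice received 0.1 mL of MC38 cells (1 × 10^7 cells/mL) subcutaneously in the right flank. Mice were randomized at about 100 mm3, typically day 5. Oral dosing was once daily for 28 days at 3.75, 7.5 or 15 mg/kg. Anti-PD-1 was given at 10 mg/kg IP every 4 days for three doses. Isotype IgG1 MOPC-21 served as control on the same schedule.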

TGF-beta receptor type-1 [2] = molecular target: T1, TGF-beta receptor type-1 (Homo sapiens, UniProt P36897); experiment: Inhibition of TGFBR1 in TGFbeta-stimulated human NHLF cells assessed as reduction in SMAD2 nuclear translocation
T1 sequence (P36897 whole entry): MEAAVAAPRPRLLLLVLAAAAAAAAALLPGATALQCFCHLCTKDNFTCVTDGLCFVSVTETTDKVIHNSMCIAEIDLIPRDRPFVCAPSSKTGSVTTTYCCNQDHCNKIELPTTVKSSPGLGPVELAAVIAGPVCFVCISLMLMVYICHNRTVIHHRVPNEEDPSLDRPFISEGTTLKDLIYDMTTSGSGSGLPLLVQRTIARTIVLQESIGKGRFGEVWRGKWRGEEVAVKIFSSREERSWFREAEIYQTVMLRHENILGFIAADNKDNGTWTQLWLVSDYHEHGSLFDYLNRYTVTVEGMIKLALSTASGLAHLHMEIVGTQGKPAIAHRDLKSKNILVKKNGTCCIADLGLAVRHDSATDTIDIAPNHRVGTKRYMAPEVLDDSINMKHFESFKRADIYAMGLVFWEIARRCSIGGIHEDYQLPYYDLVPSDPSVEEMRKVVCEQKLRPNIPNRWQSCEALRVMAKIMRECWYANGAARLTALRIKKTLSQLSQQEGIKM

[3] = Clearance in Beagle dog at 1 mg/kg, iv; type: ADME, organism-based, Canis lupus familiaris; conditions: in vivo
Outline: (§1)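 Male Beagle dogs, n = 2, pretreated with pentagastrin. The po dose of 5 mg/kg was in 5% ethanol, 45% PEG400 and 50% 25 mM acetate buffer pH 4.0. The iv dose of 1 mg/kg was in 5:45:50 EtOH/PEG400/saline at 1 mL/kg.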

Salmonella typhimurium = experiment: Genotoxicity against Salmonella typhimurium by Ames test; type: toxicity, organism-based; conditions: salmonella enterica subsp. enterica serovar typhimurium
[4] = MRT in Sprague Dawley rat at 5 mg/kg, iv; type: ADME, organism-based; conditions: in vivo
Outline: (§2)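 Male Sprague–Dawley rats (n = 3) received a PEG400 solution iv at 5 mg/kg and po at 10 mg/kg.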

[5] = Oral bioavailability in Beagle dog at 5 mg/kg; type: ADME, organism-based, Canis lupus familiaris; conditions: in vivo
Outline: (§3)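 Male Beagle dogs (n = 2) were pretreated with pentagastrin and dosed iv at 1 mg/kg and po at 5 mg/kg. The oral vehicle was 5% ethanol, 45% PEG400 and 50% 25 mM acetate buffer pH 4.0. The iv vehicle was 5:45:50 EtOH/PEG400/saline at 1 mL/kg.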

[6] = Metabolic stability of compound in mouse liver microsomes assessed as compound remaining; type: ADME, Microsome
PXR = molecular target: T2, PXR (Homo sapiens, UniProt O75469); experiment: Activation of PXR (unknown origin) relative to control
T2 sequence (O75469 whole entry): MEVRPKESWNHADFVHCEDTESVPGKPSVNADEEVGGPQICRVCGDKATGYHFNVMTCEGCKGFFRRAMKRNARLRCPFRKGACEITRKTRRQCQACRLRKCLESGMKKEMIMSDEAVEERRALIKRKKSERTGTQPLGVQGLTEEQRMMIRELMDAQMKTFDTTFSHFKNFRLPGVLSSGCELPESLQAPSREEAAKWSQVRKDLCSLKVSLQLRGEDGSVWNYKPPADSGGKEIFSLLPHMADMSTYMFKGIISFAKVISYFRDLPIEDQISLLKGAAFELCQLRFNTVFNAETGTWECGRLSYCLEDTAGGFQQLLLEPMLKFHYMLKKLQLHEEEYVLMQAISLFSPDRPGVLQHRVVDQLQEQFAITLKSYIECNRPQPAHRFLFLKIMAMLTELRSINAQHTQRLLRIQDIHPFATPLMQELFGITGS

[7] = Volume of distribution at steady state in Beagle dog at 1 mg/kg, iv; type: ADME, organism-based, Canis lupus familiaris; conditions: in vivo, read-out: Vdss; outline: as §3
Cytochrome P450 2C19 [8] = molecular target: T3, Cytochrome P450 2C19 (Homo sapiens, UniProt P33261); experiment: Induction of recombinant CYP2C19 (unknown origin) up to 24 microM; type: ADME; conditions: recombinant enzyme
[9] = Cardiovascular toxicity in dog assessed as valvulo-pathy at 5 mg/kg, po for 10 days; type: organism-based, Canis lupus familiaris; conditions: in vivo, 240 h
Outline: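 Exploratory toxicology studies of 10 days with daily oral dosing in rats and dogs. Cardiovascular findings, including valvulopathy and aortic pathology, were assessed.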

[10] = Oral bioavailability in Sprague Dawley rat at 10 mg/kg; type: ADME, organism-based; conditions: in vivo; outline: as §2
Cytochrome P450 2C19 [11] = molecular target: T3, Cytochrome P450 2C19; experiment: Inhibition of recombinant CYP2C19 (unknown origin); type: ADME
Cytochrome P450 2C9 = Cytochrome P450 2C9 (Homo sapiens, UniProt P11712); experiment: Induction of recombinant CYP2C9 (unknown origin) up to 24 microM; type: ADME; conditions: recombinant enzyme
[12] = Total AUC in Balb/C mouse at 10 mg/kg, po; type: ADME, organism-based; set-up: dose 10 mg/kg, route oral, time AUCmax; conditions: in vivo
Outline: (§4)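 Male Balb/C mice (n = 3) dosed iv at 5 mg/kg and po at 10 mg/kg. Vehicle was 70% 25 mM acetate buffer pH 4.0, 5% ethanol and 25% PEG 400.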

[13] = Total AUC in Balb/C mouse at 5 mg/kg, iv; type: ADME, organism-based; set-up: dose 5 mg/kg, route intravenous, time AUCmax; conditions: in vivo; outline: as §4
[14] = Protein binding in human serum assessed as unbound fraction; type: ADME, cell-free
[15] = Half life in Sprague Dawley rat at 5 mg/kg, iv; type: ADME, organism-based; conditions: in vivo
Outline: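 Male Sprague–Dawley rats (n = 3) dosed iv at 5 mg/kg as a PEG400 solution, alongside a 10 mg/kg oral arm. Half-life was derived from the iv profile.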

[16] = MRT in Beagle dog at 1 mg/kg, iv; type: ADME, organism-based, Canis lupus familiaris; conditions: in vivo; outline: as §3
[17] = Metabolic stability of compound in rat liver microsomes assessed as compound remaining after 10 mins; type: ADME, Microsome; conditions: read-out: Stability
[18] = Cmax in Beagle dog at 5 mg/kg, po; type: ADME, organism-based, Canis lupus familiaris; set-up: dose 5 mg/kg, route oral; conditions: in vivo; outline: as §1
TGF-beta receptor type-1 [19] = molecular target: T1, TGF-beta receptor type-1; experiment: Inhibition of TGFbetaR1 in anti-CD3/anti-CD28/IL-2/TGFbeta -stimulated human Treg cells assessed as downregulation of FOXP3 expression incubated for 5 days by flow cytometry analysis
Cytochrome P450 2D6 = Cytochrome P450 2D6 (Homo sapiens, UniProt P10635); experiment: Induction of recombinant CYP2D6 (unknown origin) up to 24 microM; type: ADME; conditions: recombinant enzyme
[20] = Tmax in Balb/C mouse at 10 mg/kg, po; type: ADME, organism-based; conditions: in vivo; outline: as §4
[21] = Volume of distribution at steady state in Balb/C mouse at 5 mg/kg, iv; type: ADME, organism-based; conditions: in vivo, read-out: Vdss; outline: as §4

T3 sequence (P33261 whole entry): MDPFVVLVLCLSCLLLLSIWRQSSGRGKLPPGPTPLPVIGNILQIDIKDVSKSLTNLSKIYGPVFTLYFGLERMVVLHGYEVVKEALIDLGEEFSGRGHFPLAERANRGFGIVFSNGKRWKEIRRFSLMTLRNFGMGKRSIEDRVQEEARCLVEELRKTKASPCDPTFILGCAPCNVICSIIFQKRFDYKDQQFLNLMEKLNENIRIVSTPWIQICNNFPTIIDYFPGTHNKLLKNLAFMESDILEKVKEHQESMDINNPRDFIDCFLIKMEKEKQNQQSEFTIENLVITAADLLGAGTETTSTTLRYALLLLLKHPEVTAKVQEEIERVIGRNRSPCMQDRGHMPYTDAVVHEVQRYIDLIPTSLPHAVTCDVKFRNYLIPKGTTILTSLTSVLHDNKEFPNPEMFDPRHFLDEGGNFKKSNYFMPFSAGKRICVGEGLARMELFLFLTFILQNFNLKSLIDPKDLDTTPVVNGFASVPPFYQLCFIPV
Sequence of Cytochrome P450 2C9 (P11712 whole entry): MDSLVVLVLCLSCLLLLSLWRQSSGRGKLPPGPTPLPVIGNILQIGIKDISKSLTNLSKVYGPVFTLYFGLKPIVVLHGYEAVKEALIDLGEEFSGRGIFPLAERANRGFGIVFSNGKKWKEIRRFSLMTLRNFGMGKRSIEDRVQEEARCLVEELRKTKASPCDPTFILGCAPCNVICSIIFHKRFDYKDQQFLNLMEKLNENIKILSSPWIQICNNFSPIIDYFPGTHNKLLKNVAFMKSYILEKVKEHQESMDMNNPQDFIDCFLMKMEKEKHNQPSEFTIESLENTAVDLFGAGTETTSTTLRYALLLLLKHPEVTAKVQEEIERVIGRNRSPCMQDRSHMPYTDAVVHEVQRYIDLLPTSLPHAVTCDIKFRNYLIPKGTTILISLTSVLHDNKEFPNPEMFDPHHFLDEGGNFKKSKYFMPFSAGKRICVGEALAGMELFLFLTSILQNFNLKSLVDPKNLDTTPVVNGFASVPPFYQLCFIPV
Sequence of Cytochrome P450 2D6 (P10635 whole entry): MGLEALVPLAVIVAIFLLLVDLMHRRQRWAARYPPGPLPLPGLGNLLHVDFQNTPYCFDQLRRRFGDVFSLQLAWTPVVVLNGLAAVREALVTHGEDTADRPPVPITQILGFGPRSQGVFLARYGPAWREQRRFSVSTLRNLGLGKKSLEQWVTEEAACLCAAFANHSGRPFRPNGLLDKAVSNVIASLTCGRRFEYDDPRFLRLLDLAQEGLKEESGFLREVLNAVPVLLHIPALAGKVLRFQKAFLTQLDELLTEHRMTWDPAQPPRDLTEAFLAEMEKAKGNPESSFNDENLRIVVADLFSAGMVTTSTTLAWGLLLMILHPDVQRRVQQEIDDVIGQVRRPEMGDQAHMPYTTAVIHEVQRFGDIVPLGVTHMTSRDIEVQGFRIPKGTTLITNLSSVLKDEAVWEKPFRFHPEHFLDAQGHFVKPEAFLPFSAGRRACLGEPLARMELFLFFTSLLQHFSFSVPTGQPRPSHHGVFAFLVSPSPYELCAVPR

## N#Cc1cnc2ccc(-c3c(-c4ccc(F)c(Cl)c4)ncn3CCO)nn12
[1]
  Activity: Non-Toxic
MC-38
  inhibition: Active
TGF-beta receptor type-1 [2]
  IC50: 190 nM
[3]
  clearance: 6.4 mL/min/kg
Salmonella typhimurium
  Activity: Non-Toxic
[4]
  MRT: 7.2 h
[5]
  bioavailability: 93%
[6]
  Stability: 81%
PXR
  Emax: 44%
[7]
  Vd: 1.1 L/kg
Cytochrome P450 2C19 [8]
  Activity: Not Active
[9]
  Activity: Toxic
[10]
  bioavailability: > 100%
Cytochrome P450 2C19 [11]
  IC50: > 20000 nM
Cytochrome P450 2C9
  Activity: Not Active
[12]
  AUC: 80.5 µM·h
[13]
  AUC: 26.3 µM·h
[14]
  fraction unbound: 0.1
[15]
  half-life: 5.7 h
[16]
  MRT: 3.1 h
[17]
  remaining at 10 min: 91%
[18]
  Cmax: 11.2 µM
TGF-beta receptor type-1 [19]
  IC50: 230 nM
Cytochrome P450 2D6
  Activity: Not Active
[20]
  Tmax: 0.3 h
[21]
  Vd: 4.5 L/kg
